Test results as given in ChEMBL document CHEMBL1147863, “Synthesis, antimicrobial activities and cytogenetic studies of newer diazepino quinoline derivatives via Vilsmeier-Haack reaction” (2007).

Columns and labels:
Fusarium oxysporum [1] = assay: Antifungal activity against Fusarium oxysporum at 1% (w/v) concentration by disc diffusion method; type: functional
Procedure, shortened: (§1)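 Potato dextrose agar plates were seeded with a spore suspension (10⁶ spores/mL). Compounds in acetone at a final 0.5%, 1% or 2% w/v were loaded onto 5 mm filter-paper discs. Plates were incubated at 28 ± 2 °C for four days. Zone diameter was measured after subtracting the acetone-only plate zone, with carbendazim as standard.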

Escherichia coli [2] = assay: Antibacterial activity against Escherichia coli at 0.125% (w/v) concentration after 24 hrs by disc diffusion method; type: functional
Procedure, shortened: (§2)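 Disc diffusion on nutrient agar (pH 7.5 ± 0.2) swabbed with bacterial culture; compounds dissolved in chloroform at 0.125%, 0.25% or 0.5% w/v, soaked onto 5 mm filter paper discs placed on seeded plates. Incubated 35 ± 2 °C, 24 h; inhibition zone diameter (mm) measured, minus zone from solvent-only plate.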

[3] = Induction of chromosomal aberration in human peripheral blood leukocytes assessed as number of chromatid breaks at 20 ug/mL after 48 hrs; type: functional, Leukocyte
Procedure, shortened: (§3)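 Leukocytes from venous blood of three healthy non-smoking male donors, cultured at 37 °C for 72 h in McCoy's 5a with AB serum and PHA. Compound in 1% acetone was added at 0, 24 or 48 h after culture initiation (72, 48 or 24 h exposure), with water and acetone controls and triplicate cultures. Colchicine was added before harvest, then KCl hypotonic, fixation and Giemsa staining. Gaps and breaks were counted in 350 metaphases per treatment.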

Alternaria macrospora [4] = assay: Antifungal activity against Alternaria macrospora at 0.5% (w/v) concentration by disc diffusion method; type: functional; procedure, shortened: as §1
[5] = Induction of chromosomal aberration in human peripheral blood leukocytes assessed as number of chromatid gaps at 20 ug/mL after 48 hrs; type: functional, Leukocyte; procedure, shortened: as §3
Aeromonas hydrophila [6] = assay: Antibacterial activity against Aeromonas hydrophila at 0.5% (w/v) concentration after 24 hrs by disc diffusion method; type: functional; procedure, shortened: as §2
Aspergillus flavus [7] = assay: Antifungal activity against Aspergillus flavus at 2% (w/v) concentration by disc diffusion method; type: functional; procedure, shortened: as §1
Salmonella typhi [8] = assay: Antibacterial activity against Salmonella typhi at 0.125% (w/v) concentration after 24 hrs by disc diffusion method; type: functional, Salmonella enterica subsp. enterica serovar Typhi
Procedure, shortened: (§4)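 Disc diffusion on nutrient agar (pH 7.5 ± 0.2) swabbed with bacteria. Compounds were dissolved in chloroform at a final 0.125%, 0.25% or 0.5% w/v and loaded onto 5 mm filter-paper discs. Plates were incubated at 35 ± 2 °C for 24 h. The inhibition-zone diameter (mm) was reported after subtracting the zone of the solvent-only plate.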

Aspergillus flavus [9] = assay: Antifungal activity against Aspergillus flavus at 0.5% (w/v) concentration by disc diffusion method; type: functional; procedure, shortened: as §1
Escherichia coli [10] = assay: Antibacterial activity against Escherichia coli at 0.25% (w/v) concentration after 24 hrs by disc diffusion method; type: functional; procedure, shortened: as §2
Talaromyces funiculosus [11] = assay: Antifungal activity against Penicillium funiculosum at 0.5% (w/v) concentration by disc diffusion method; type: functional; procedure, shortened: as §1
Fusarium oxysporum [12] = assay: Antifungal activity against Fusarium oxysporum at 0.5% (w/v) concentration by disc diffusion method; type: functional; procedure, shortened: as §1
Aeromonas hydrophila [13] = assay: Antibacterial activity against Aeromonas hydrophila at 0.25% (w/v) concentration after 24 hrs by disc diffusion method; type: functional; procedure, shortened: as §2
Alternaria macrospora [14] = assay: Antifungal activity against Alternaria macrospora at 1% (w/v) concentration by disc diffusion method; type: functional; procedure, shortened: as §1
[15] = Induction of chromosomal aberration in human peripheral blood leukocytes assessed as number of chromatid gaps at 20 ug/mL after 24 hrs; type: functional, Leukocyte; procedure, shortened: as §3
Fusarium oxysporum [16] = assay: Antifungal activity against Fusarium oxysporum at 2% (w/v) concentration by disc diffusion method; type: functional; procedure, shortened: as §1
Alternaria macrospora [17] = assay: Antifungal activity against Alternaria macrospora at 2% (w/v) concentration by disc diffusion method; type: functional; procedure, shortened: as §1
Salmonella typhi [18] = assay: Antibacterial activity against Salmonella typhi at 0.25% (w/v) concentration after 24 hrs by disc diffusion method; type: functional, Salmonella enterica subsp. enterica serovar Typhi; procedure, shortened: as §4
Talaromyces funiculosus [19] = assay: Antifungal activity against Penicillium funiculosum at 1% (w/v) concentration by disc diffusion method; type: functional; procedure, shortened: as §1
Escherichia coli [20] = assay: Antibacterial activity against Escherichia coli at 0.5% (w/v) concentration by after 24 hrs by disc diffusion method; type: functional; procedure, shortened: as §2
Talaromyces funiculosus [21] = assay: Antifungal activity against Penicillium funiculosum at 2% (w/v) concentration by disc diffusion method; type: functional; procedure, shortened: as §1
Aeromonas hydrophila [22] = assay: Antibacterial activity against Aeromonas hydrophila at 0.125% (w/v) concentration after 24 hrs by disc diffusion method; type: functional; procedure, shortened: as §2
Aspergillus flavus [23] = assay: Antifungal activity against Aspergillus flavus at 1% (w/v) concentration by disc diffusion method; type: functional; procedure, shortened: as §1
Salmonella typhi [24] = assay: Antibacterial activity against Salmonella typhi at 0.5% (w/v) concentration after 24 hrs by disc diffusion method; type: functional, Salmonella enterica subsp. enterica serovar Typhi; procedure, shortened: as §4
[25] = Induction of chromosomal aberration in human peripheral blood leukocytes assessed as number of chromatid breaks at 20 ug/mL after 24 hrs; type: functional, Leukocyte; procedure, shortened: as §3

SMILES: Cc1ccc(C)c2c(Cl)c3c(nc12)C=CNN=C3
- inhibition zone (IZ) (Fusarium oxysporum [1]): 11 mm
- inhibition zone (IZ) (Escherichia coli [2]): 2 mm
- Activity [3]: 0.3%
- inhibition zone (IZ) (Alternaria macrospora [4]): 7 mm
- Activity [5]: 0.9%
- inhibition zone (IZ) (Aeromonas hydrophila [6]): 11 mm
- inhibition zone (IZ) (Aspergillus flavus [7]): 16 mm
- inhibition zone (IZ) (Salmonella typhi [8]): 5 mm
- inhibition zone (IZ) (Aspergillus flavus [9]): 4 mm
- inhibition zone (IZ) (Escherichia coli [10]): 5 mm
- inhibition zone (IZ) (Talaromyces funiculosus [11]): 5 mm
- inhibition zone (IZ) (Fusarium oxysporum [12]): 4 mm
- inhibition zone (IZ) (Aeromonas hydrophila [13]): 8 mm
- inhibition zone (IZ) (Alternaria macrospora [14]): 11 mm
- Activity [15]: 2%
- inhibition zone (IZ) (Fusarium oxysporum [16]): 15 mm
- inhibition zone (IZ) (Alternaria macrospora [17]): 17 mm
- inhibition zone (IZ) (Salmonella typhi [18]): 9 mm
- inhibition zone (IZ) (Talaromyces funiculosus [19]): 10 mm
- inhibition zone (IZ) (Escherichia coli [20]): 9 mm
- inhibition zone (IZ) (Talaromyces funiculosus [21]): 17 mm
- inhibition zone (IZ) (Aeromonas hydrophila [22]): 4 mm
- inhibition zone (IZ) (Aspergillus flavus [23]): 9 mm
- inhibition zone (IZ) (Salmonella typhi [24]): 14 mm
- Activity [25]: 0.9%
